We go through three compounds from ChEMBL document CHEMBL2057177, “Analogues of fenarimol are potent inhibitors of Trypanosoma cruzi and are efficacious in a murine model of Chagas disease” (J Med Chem, 2012).

Values after ≈ are worked out from the molar mass of the structure shown. Active and inactive are the calls of the source. The rule behind the calls is not given here.

In data set [1] the target is T1, CYP3A4/5 (Homo sapiens, UniProt P08684+P20815). Kind of data set: Inhibition of […] in human liver microsomes at 20 uM. It is filed as ADME, Microsome. On the technique in general: Microsomes from liver hold many membrane-bound enzymes, among them those of drug oxidation.
Data set [2] in a line: Plasma concentration in Swiss mouse at 20 mg/kg, po after 1 hr. Details: dose 20 mg/kg, route oral. It is filed as ADME, organism-based. The method, boiled down: (§1)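 Nonfasted male Swiss outbred mice (23.8–39.9 g), fed throughout. Dosed by oral gavage as solution or suspension in aqueous vehicle. Plasma assayed by LC-MS against blank-plasma standards after acetonitrile precipitation; LLOQ 0.001–0.015 μM.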

A short description of data set [3]: Plasma concentration in Swiss mouse at 20 mg/kg, po after 8 hrs. Type of data set: ADME, organism-based. The arrangement: dose 20 mg/kg, route oral. The method, boiled down: as §1
The test system of data set [4] is Trypanosoma cruzi. Kind of data set: Antitrypanosomal activity against trypomastigotes of Trypanosoma cruzi Tulahuen expressing the beta- galactosidase gene infected rat L6 cells after 96 hrs. It is filed as functional, organism-based. To be noted: L6, 96 h. In outline:
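Tulahuén trypomastigotes expressing β-galactosidase, maintained by serial passage in L6 cells. L6 cells seeded and left 24 h at 37 °C, 5% CO2, then infected at MOI 3 for 48 h. Compound exposure 96 h, benznidazole control. CPRG with 0.3% Nonidet P-40 added, absorbance at 530 nm after 4−6 h. IC50 taken from % inhibition curve; mean of at least two assays.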

Data set [5] deals with Trypanosoma cruzi. Kind of data set: Antitrypanosomal activity against trypomastigotes of Trypanosoma cruzi Tulahuen infected in Swiss mouse model of chagas disease assessed as increase of host survival at 100 mg/kg, ip administered 8 days after post infection qd for 5 days. It is filed as functional, organism-based. Details: dose 100 mg/kg. The method, boiled down:
(§2)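 Female outbred Swiss mice, about 8 weeks old, infected ip with Tulahuén parasites; five mice per group. Daily dosing starts day 8 post-infection. Oral doses given by gavage in HPMC vehicle (0.5% HPMC, 0.4% Tween 80, 0.5% benzyl alcohol); ip doses in PBS with 0.4% Tween 80 and 10% PEG400. Tail-prick blood taken days 8, 9, 12, 14, 16, 19 and 27 post-infection, red cells lysed, and live trypomastigotes counted by hemocytometer. % efficacy = (vehicle mean − treated mean)/vehicle mean × 100. Survival recorded as surviving/infected-and-treated.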

Data set [6] deals with Trypanosoma cruzi. Kind of data set: Antitrypanosomal activity against trypomastigotes of Trypanosoma cruzi Tulahuen infected in Swiss mouse model of chagas disease assessed as decrease in parasite level in blood at 100 mg/kg, ip administered 8 days after post infection qd for 5 days. It is filed as functional. The arrangement: scale not given: the % may be the effect or the level left. Particulars: route intraperitoneal. The method, boiled down:
as §2

In data set [7] the test system is Trypanosoma cruzi. Kind of data set: Antitrypanosomal activity against trypomastigotes of Trypanosoma cruzi Tulahuen infected immunosuppressed Swiss mouse assessed as level of parasite in blood at 20 mg/kg, po administered 8 day after post infection qd for 20 days measured after 3 cycles of immunosuppression. Type of data set: functional, organism-based. Details: dose 20 mg/kg.

A short description of data set [8]: Elimination half life in Sprague-Dawley rat at 5.2 mg/kg, iv. It is filed as ADME, organism-based. The arrangement: dose 5.2 mg/kg, route intravenous. To be noted: in vivo, read-out: beta t1/2 (converted). In outline: (§3)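 Overnight-fasted male Sprague–Dawley rats (272–320 g), n = 2 per route. IV dose given as a 10 min jugular infusion in aqueous solution; oral dose by gavage as aqueous suspension. Arterial blood taken via carotid cannula up to 24 h. Plasma measured by LC-MS after acetonitrile precipitation. Noncompartmental analysis. Blood clearance = plasma clearance divided by in vitro blood/plasma ratio. Bioavailability from mean dose-normalised AUC0–inf, oral versus IV.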

Data set [9] has as its system Trypanosoma cruzi. Kind of data set: Antitrypanosomal activity against trypomastigotes of Trypanosoma cruzi Tulahuen infected in Swiss mouse model of chagas disease assessed as decrease in parasite level in blood at 50 mg/kg, po administered 8 day after post infection qd for 10 days measured on day 21. It is filed as functional, organism-based. Details: dose 50 mg/kg.

Data set [10] deals with Trypanosoma cruzi. Kind of data set: Antitrypanosomal activity against trypomastigotes of Trypanosoma cruzi Tulahuen infected in Swiss mouse model of chagas disease assessed as decrease in parasite level in blood at 20 mg/kg, po administered 8 day after post infection qd for 20 days. It is filed as functional. The arrangement: scale not given: the % may be the effect or the level left. In outline:
as §2

The subject of data set [11] is Trypanosoma cruzi. Kind of data set: Antitrypanosomal activity against trypomastigotes of Trypanosoma cruzi Tulahuen infected in Swiss mouse model of chagas disease assessed as decrease in parasite level in blood at 50 mg/kg, po administered 8 day after post infection qd for 10 days. Type of data set: functional, organism-based. The arrangement: dose 50 mg/kg.
The test system of data set [12] is Trypanosoma cruzi. Kind of data set: Antitrypanosomal activity against trypomastigotes of Trypanosoma cruzi Tulahuen infected immunosuppressed Swiss mouse assessed as level of parasite in blood at 50 mg/kg, po administered after 2 cycles of immunosuppression qd for 10 days. Type of data set: functional, organism-based. The arrangement: dose 50 mg/kg.
The target in data set [13] is T1, CYP3A4/5. Kind of data set: Inhibition of CYP3A4/5 in human liver microsomes. It is filed as ADME, Microsome.
Data set [14] concerns Trypanosoma cruzi. Kind of data set: Antitrypanosomal activity against trypomastigotes of Trypanosoma cruzi Tulahuen infected immunosuppressed Swiss mouse assessed as level of parasite in blood at 100 mg/kg, po administered 8 day after post infection qd for 20 days measured after 3 cycles of immunosuppression. It is filed as functional, organism-based. Details: dose 100 mg/kg.

Data set [15] is described as follows: Apparent volume of distribution at steady state in Sprague-Dawley rat at 5.2 mg/kg, iv. Details: dose 5.2 mg/kg, route intravenous. It is filed as ADME, organism-based. To be noted: in vivo, read-out: Vdss(app). The method, boiled down: as §3
A short description of data set [16]: Blood Clearance in Sprague-Dawley rat at 5.2 mg/kg, iv. It is filed as ADME, organism-based. Details: dose 5.2 mg/kg, route intravenous. To be noted: whole blood. The method, boiled down:
as §3

Data set [17] is described as follows: Oral bioavailability in Sprague-Dawley rat at 17.6 mg/kg. Particulars: in vivo. Type of data set: ADME, organism-based. The method, boiled down:
as §3

In data set [18] the test system is Trypanosoma cruzi. Kind of data set: Antitrypanosomal activity against trypomastigotes of Trypanosoma cruzi Tulahuen infected in Swiss mouse model of chagas disease assessed as level of parasite in blood at 20 mg/kg, po qd for 20 days measured after 30 day. It is filed as functional, organism-based. Details: dose 20 mg/kg. The method, boiled down:
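Female Swiss mice infected ip with Tulahuén parasites; oral gavage dosing in HPMC vehicle, daily from day 8 post-infection. Dosing is followed by 10 days without compound. If blood is then parasite-free, mice receive cyclophosphamide ip 50 mg/kg/day, up to three cycles (4 days on, 3 rest). Parasitemia counted in tail-prick blood by hemocytometer.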

Data set [19] is described as follows: Kinetic solubility of the compound at pH 6.5 by nephelometric analysis. To be noted: buffer, read-out: Kinetic_solubility. Type of data set: physicochemical.
The subject of data set [20] is Trypanosoma cruzi. Kind of data set: Antitrypanosomal activity against trypomastigotes of Trypanosoma cruzi Tulahuen infected in Swiss mouse model of chagas disease assessed as increase in host survival at 100 mg/kg, po administered 8 day after post infection qd for 20 days. It is filed as functional, organism-based. Details: dose 100 mg/kg.
Data set [21] deals with Trypanosoma cruzi. Kind of data set: Antitrypanosomal activity against trypomastigotes of Trypanosoma cruzi Tulahuen infected in Swiss mouse model of chagas disease assessed as decrease in parasite level in blood at 100 mg/kg, po administered 8 day after post infection qd for 20 days. It is filed as functional. Details: scale not given: the % may be the effect or the level left.

`OC(c1ccc(Cl)cc1)(c1cncnc1)c1ccccc1Cl` (centres undefined) [FENARIMOL] had an inhibition at 20 µM in data set [1] of 66%. The concentration at 1 h in [2] was 2100 nM. The concentration at 8 h in [3] was determined as 80 nM. Further, half-maximal inhibition in [4] (IC50) was put at 0.35 µM. The result in [5] was Active. Moreover, in [6], the Activity worked out at 80%.

Turning to `N#Cc1ccc(C(O)(c2ccc(C(F)(F)F)cc2)c2cccnc2)cc1` (racemic), the outcome in [7], in data set [9], in [11], in data set [14] and in data set [18] was Active. In [8], the half-life was 5.1 h. Moreover, in data set [10], the Activity was >99%. In data set [12], the outcome was inactive. Further, the figures for the IC50 in data set [4] and in data set [13] were 0.012 µM and 7.6 µM, respectively. The Vd in [15] is 5.7 L/kg. In addition, the clearance in data set [16] came to 24.4 mL/min/kg. In addition, the bioavailability in [17] came to 68.1%. In data set [19], the solubility kinetic was 6.3 µg/mL (≈ 17.8 µM).

`O=C(Cn1ccnc1[N+](=O)[O-])NCc1ccccc1` [BENZNIDAZOLE]: the outcome in data set [7], in data set [20] and in data set [14] was Active. Besides, the Activity in [21] was >99%.

In general, inhibition refers to the percentage by which the read-out fell short of the control. For orientation: IC50 means the concentration needed to halve the response being measured. Usually clearance stands for a measure of how efficiently the substance is removed, as volume per time. One may read the bioavailability as the share of a dose that reaches the circulation, judged against a reference dose that is usually intravenous.
